Compound activity: PubChem BioAssay, The Scripps Research Institute Molecular Screening Center
A selection: hits, their analogues and other compounds. The true share with any hit is near 2.7%.
OXTR potentiator = potentiates the human oxytocin receptor response; AID 2445; activation, % at 3 µM; 320,000 tested, 0.061% active; P30559; CHO-OTR cells, Fluo-8 calcium fluorescence, potentiator mode; 0% = oxytocin EC15, 100% = EC100;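 active = activation above that plate's cutoff, the mean activation of tested compounds plus 3 SD, cut at about 6.6% in these data, passing the limit was not always enough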;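 note: 100% uses oxytocin at 75 nM as the full agonist control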
Target sequence (P30559 whole entry, looked up): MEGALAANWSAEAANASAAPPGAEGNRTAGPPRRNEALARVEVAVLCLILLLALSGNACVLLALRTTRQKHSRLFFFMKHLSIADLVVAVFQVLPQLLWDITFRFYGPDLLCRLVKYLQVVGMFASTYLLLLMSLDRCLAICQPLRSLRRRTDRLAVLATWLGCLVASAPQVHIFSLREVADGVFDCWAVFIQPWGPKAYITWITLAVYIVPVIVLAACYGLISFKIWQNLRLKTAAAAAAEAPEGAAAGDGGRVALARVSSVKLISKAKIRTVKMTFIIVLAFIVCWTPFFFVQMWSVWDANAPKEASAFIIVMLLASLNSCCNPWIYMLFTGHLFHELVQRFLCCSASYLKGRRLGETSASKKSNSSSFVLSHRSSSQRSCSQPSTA
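Replication – single well per compound, singlicate · Assay system – CHO cell line stably expressing human OTR · Timing – 6 min pre-incubation, 100 s read · Measure – normalized max/min fluorescence ratio, % activation · Doses – 3.0 µM, one dose · Detection – Fluo-8 calcium dye fluorescence · Probe or stimulus – oxytocin near EC15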
V1aR counter = activates human V1a receptor in oxytocin agonist counter-screen. P37288. CHO-V1R cells, Fluo-8 calcium fluorescence, agonist mode; 0% DMSO, 100% 3 nM vasopressin. activation, % at 3 µM. 320,000 tested, 0.25% active. AID 2797;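 active = activation above the mean activation of all tested compounds plus 3 SD, per screening run, cut at about 20% in these data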;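 note: signal is peak over basal fluorescence ratio across a 100 second FLIPR read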
OX1R antag-1 = antagonists of human orexin 1 receptor | AID 434989 | O43613 | CHO/OX1R cells, Fluo-8 calcium fluorescence, orexin A | inhibition, % at 5 µM | 330,000 tested, 0.43% active;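 active = inhibition above its plate's threshold, mean inhibition of all tested compounds on the plate plus 3 SD, cut at about 37% in these data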;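 note: 0% = orexin A challenge wells and 100% = SB-334867-A antagonist wells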
OX1R antag-2 = antagonists of human orexin 1 receptor (OX1R) | 330,000 tested, 1.8% active | inhibition, % at 6.6 µM | O43613 | OX1R-expressing cells, FRET antagonist read-out; in the data active = inhibition mostly above about 38%, no sharp cut-off; inactive = mostly below about 40%;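 note: 0% = agonist challenge alone and 100% = reference antagonist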
OXTR ag = human OXTR agonism. P30559. CHO-OTR cells, Fluo-8 calcium fluorescence; normalized: DMSO 0%, oxytocin 100%. activation, % at 3 µM. 320,000 tested, 0.32% active. AID 2435;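 active = activation above the mean of all tested compounds plus 3 SD, cutoff set per screening run, cut at about 20% in these data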;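 note: peak over basal fluorescence ratio from a 100 s FLIPR kinetic read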
CHO parental Ca = counter-screen for OX1R antagonists: effect in parental CHO cells; parental CHO-K1, ATP-induced calcium, Fluo-8 fluorescence; inhibition, % at 5.6 µM; 330,000 tested, 0.63% active; AID 463079;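 active = inhibition above that plate's mean sample inhibition plus 3 SD, cut at about 26% in these data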;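 note: 0% = ATP-challenged DMSO wells and 100% = DMSO wells without ATP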
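Test system: untransfected parental CHO cell line; also added: ATP stimulus; dosing: 5.6 µM, single dose; signal: calcium-sensitive Fluo-8 fluorescence; measure: percent inhibition of ATP-evoked calcium rise, normalized to controls; benchmarks: low control ATP plus DMSO, high control DMSO only; replication: one well per compound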
Active calls of the source: *.

SMILES | OXTR potentiator | V1aR counter | OX1R antag-1 | OX1R antag-2 | OXTR ag | CHO parental Ca
COC(=O)c1sccc1-c1ccc(C(=O)Nc2ccccc2)o1 | 0 | -1 | -2 | 59* | -1 | -10
COc1ccc(C(=O)NC2CC(C)(C)Cc3c2cnn3-c2ccccc2C)c(OC)c1OC (stereo unspecified) | -11 | 0 | -40 | 20 | -2 | -11
O=C(/C=C/c1c(Cl)nc2ccccn12)Nc1ccc(F)cc1 | -15 | -2 | -6 | 53* | -2 | -16
COC(=O)c1cccc2nc3c(C(C)O)cccc3nc12 (stereo unspecified) | -3 | 0 | -19 | 50* | -1 | -8
O=C(/C=C/c1ccc([N+](=O)[O-])cc1)NCc1ccccn1 | -3 | 1 | -1 | 75* | 1 | -6
CCOC(=O)Cn1c(S(=O)(=O)Cc2ccc(F)cc2)nc(-c2ccccc2)c1-c1ccccc1 | 0 | 1 | -12 | 14 | 0 | -18
O=C(Nc1nccs1)c1ccc2nccnc2c1 | -4 | 0 | -4 | 46* | -1 | -17
COc1ccccc1C(=O)NC(=Nc1nc2ccccc2o1)NC(=O)c1ccccc1OC | -11 | 5 | 82* | 36* | 5 | 48*
O=C1[C@@H]2C(Cc3ccc(O)cc3)NC3(C(=O)Nc4ccc(F)cc43)[C@@H]2C(=O)N1c1ccccc1 (stereo partly specified) | -14 | 0 | -17 | 19 | 2 | 0
COc1ccc(NC(=O)N(C)C[C@@H]2Oc3ccc(NC(=O)NC(C)C)cc3CC(=O)N([C@H](C)CO)C[C@@H]2C)cc1 | -1 | 1 | -10 | 11 | 1 | -1
O=C(Nc1ccc2[nH]c(=O)[nH]c2c1)c1ccc([N+](=O)[O-])o1 | -8 | 0 | -2 | 43* | 1 | -7
CSc1ccc(/C=N/NC(=O)c2ccccc2Cl)cc1 | -15 | -1 | -11 | 13 | -1 | 1
COC(=O)c1ccccc1NC(=O)c1ccc2c(c1)OCCCO2 | -3 | 1 | -5 | 59* | 0 | -16
COc1ccc(S(=O)(=O)N(CC(=O)O)Cc2ccccc2)cc1OC | -7 | -1 | 16 | 14 | 1 | 7
CSc1ccc(S(=O)(=O)N2CCC(C(=O)NC3CC3)CC2)cc1 | -6 | 1 | -10 | 9 | 1 | 20
COc1ccc(CCNC(=O)c2ccccc2C(=O)NCCc2ccc(OC)c(OC)c2)cc1OC | -1 | 3 | -4 | 50* | 0 | -12
O=[N+]([O-])c1cccnc1N1CCN(Cc2ccc3c(c2)OCO3)CC1 | -2 | 0 | -23 | 12 | 1 | -11
N/C(=N\OC(=O)C1CC1)c1ccc([N+](=O)[O-])s1 | -1 | 0 | -13 | 56* | 1 | -2
CCOC(=O)c1ccc(NC(=O)c2cccc(S(=O)(=O)N3CCOCC3)c2)cc1 | -18 | 8 | 28 | 46 | 6 | 33*
NC(=O)N=Nc1c2[nH]c3ccccc3nc-2c2ccccc12 | 1 | 1 | -4 | 71* | -1 | -11
COc1ccc(C(CNC(=O)c2cccc(NS(=O)(=O)c3ccc(C)c(F)c3)c2)N2CCOCC2)cc1 (stereo unspecified) | -5 | 1 | -19 | 12 | 0 | -18
COc1cc(NC(=O)C(C)Oc2ccccc2)c(OC)cc1NC(=O)c1ccccc1 (stereo unspecified) | -3 | 0 | -27 | 9 | -2 | -25
COc1ccccc1NCCC(=O)OCC(=O)Nc1cc([N+](=O)[O-])ccc1F | -8 | 3 | -8 | 15 | 4 | -20
COc1ccc(C(=O)c2c(C(F)(F)F)oc3c2C(=O)c2ccccc2C3=O)cc1 | -4 | 1 | -26 | 49 | -1 | -29
CC(=O)Nc1ccc(NC(=O)CS(=O)(=O)c2cn(CC(=O)N3CCCC3)c3ccccc23)cc1 | -4 | 4 | -6 | -2 | 0 | -7
O=S(=O)(NCC(O)c1ccccc1)c1cc(Cl)sc1Cl (stereo unspecified) | -10 | 1 | -13 | 9 | 0 | -8
CC1(S(=O)(=O)O)CC(=O)c2ccccc2C1=O (stereo unspecified) | -8 | 1 | -2 | 60* | 0 | -2
O=C(CSc1ccc(C(F)(F)F)cc1[N+](=O)[O-])Nc1ccccc1 | -6 | 5 | 17 | 7 | 4 | 59*
O=C(OCC(=O)N1CCCC1)c1cc(Cl)ccc1[N+](=O)[O-] | 0 | 1 | -3 | 54 | 0 | -10
c1ccc2c(c1)oc1c(N3CCOCC3)ncnc12 | -12 | 11 | -5 | 28 | 3 | -3
